In ChEMBL document CHEMBL1221233, “4''-O-(omega-Quinolylamino-alkylamino)propionyl derivatives of selected macrolides with the activity against the key erythromycin resistant respiratory pathogens” (2010):
Values after ≈ are worked out from the molar mass of the structure shown.

Key:
Format in all cases: functional
Streptococcus pneumoniae [1] = assay: Antibacterial activity against constitutive MLS resistance Streptococcus pneumoniae 58 by broth microdilution method
Outline: (§1)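 MIC by CLSI broth microdilution. In the streptococcal medium, 5% horse serum replaced lysed blood. Compounds were tested as two-fold serial dilutions. Strains were first grown on Columbia agar with 5% sheep blood. The MIC was read as the lowest concentration inhibiting growth.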

Streptococcus pneumoniae [2] = assay: Antibacterial activity against inducible resistance to macrolide and constitutive resistance to lincosamide Streptococcus pneumoniae 134 GR M by broth microdilution method; outline: as §1
Streptococcus pyogenes [3] = assay: Antibacterial activity against efflux-mediated macrolide-resistance Streptococcus pyogenes 2 Finland by broth microdilution method; outline: as §1
Staphylococcus aureus [4] = assay: Antibacterial activity against efflux-mediated macrolide-resistance Staphylococcus aureus PK1 by broth microdilution method
Outline: (§2)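 Staphylococci were grown on Mueller-Hinton agar and then tested by CLSI-guideline broth microdilution against two-fold serial dilutions of compound. The result was recorded as the minimum inhibitory concentration.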

Streptococcus pneumoniae [5] = assay: Antibacterial activity against efflux-mediated macrolide-resistance Streptococcus pneumoniae Ci137 by broth microdilution method; outline: as §1
Streptococcus pyogenes [6] = assay: Antibacterial activity against constitutive MLS resistance sStreptococcus pyogenes 166 GR-Micro by broth microdilution method; outline: as §1
Staphylococcus aureus [7] = assay: Antibacterial activity against inducible resistance to macrolide, licosamide and streptogramin Staphylococcus aureus 90256 by broth microdilution method; outline: as §2
Haemophilus influenzae = assay: Antibacterial activity against Haemophilus influenzae ATCC 49247 by broth microdilution method
Outline: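 MIC by broth microdilution following CLSI guidelines, expressed in units of lg/mL. Twofold dilutions prepared in 96-well plates. H. influenzae grown on Mueller-Hinton chocolate agar before testing.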

| SMILES | MIC (Streptococcus pneumoniae [1]) | MIC (Streptococcus pneumoniae [2]) | MIC (Streptococcus pyogenes [3]) | MIC (Staphylococcus aureus [4]) | MIC (Streptococcus pneumoniae [5]) | MIC (Streptococcus pyogenes [6]) | MIC (Staphylococcus aureus [7]) | MIC (Haemophilus influenzae) |
| --- | --- | --- | --- | --- | --- | --- | --- | --- |
| CC[C@H]1OC(=O)[C@H](C)[C@@H](O[C@H]2C[C@@](C)(OC)[C@@H](OC(=O)CCNCCNc3ccc4c(=O)c(C(=O)O)cn(C)c4c3)[C@H](C)O2)[C@H](C)[C@@H](O[C@@H]2O[C@H](C)C[C@H](N(C)C)[C@H]2O)[C@](C)(O)C[C@@H](C)CN(C)[C@H](C)[C@@H](O)[C@]1(C)O | ≤ 0.125 µg/mL | ≤ 0.125 µg/mL | ≤ 0.125 µg/mL | 2 µg/mL (≈ 1.88 µM) | ≤ 0.125 µg/mL | ≤ 0.125 µg/mL | 4 µg/mL (≈ 3.76 µM) | 8 µg/mL (≈ 7.52 µM) |
| CC[C@H]1OC(=O)[C@H](C)[C@@H](O[C@H]2C[C@@](C)(OC)[C@@H](OC(=O)CCNCCNc3ccc4c(=O)c(C(=O)O)cn(CC)c4c3)[C@H](C)O2)[C@H](C)[C@@H](O[C@@H]2O[C@H](C)C[C@H](N(C)C)[C@H]2O)[C@](C)(O)C[C@@H](C)CN(C)[C@H](C)[C@@H](O)[C@]1(C)O | ≤ 0.125 µg/mL | ≤ 0.125 µg/mL | ≤ 0.125 µg/mL | 2 µg/mL (≈ 1.85 µM) | ≤ 0.125 µg/mL | ≤ 0.125 µg/mL | 4 µg/mL (≈ 3.71 µM) | 4 µg/mL (≈ 3.71 µM) |
| CC[C@H]1OC(=O)[C@H](C)[C@@H](O[C@H]2C[C@@](C)(OC)[C@@H](OC(=O)CCNCCNc3ccc4c(=O)c(C(=O)O)cn(C5CC5)c4c3)[C@H](C)O2)[C@H](C)[C@@H](O[C@@H]2O[C@H](C)C[C@H](N(C)C)[C@H]2O)[C@](C)(O)C[C@@H](C)CN(C)[C@H](C)[C@@H](O)[C@]1(C)O | ≤ 0.125 µg/mL | ≤ 0.125 µg/mL | ≤ 0.125 µg/mL | 1 µg/mL (≈ 0.917 µM) | ≤ 0.125 µg/mL | ≤ 0.125 µg/mL | 2 µg/mL (≈ 1.83 µM) | 4 µg/mL (≈ 3.67 µM) |
| CC[C@H]1OC(=O)[C@H](C)[C@@H](O[C@H]2C[C@@](C)(OC)[C@@H](OC(=O)CCNCCCCNc3ccc4c(=O)c(C(=O)O)cn(C)c4c3)[C@H](C)O2)[C@H](C)[C@@H](O[C@@H]2O[C@H](C)C[C@H](N(C)C)[C@H]2O)[C@](C)(O)C[C@@H](C)CN(C)[C@H](C)[C@@H](O)[C@]1(C)O | 32 µg/mL (≈ 29.3 µM) | 32 µg/mL (≈ 29.3 µM) | 4 µg/mL (≈ 3.66 µM) | 8 µg/mL (≈ 7.32 µM) | 2 µg/mL (≈ 1.83 µM) | 8 µg/mL (≈ 7.32 µM) | > 64 µg/mL | 16 µg/mL (≈ 14.6 µM) |
| CC[C@H]1OC(=O)[C@H](C)[C@@H](O[C@H]2C[C@@](C)(OC)[C@@H](OC(=O)CCNCCCCNc3ccc4c(=O)c(C(=O)O)cn(CC)c4c3)[C@H](C)O2)[C@H](C)[C@@H](O[C@@H]2O[C@H](C)C[C@H](N(C)C)[C@H]2O)[C@](C)(O)C[C@@H](C)CN(C)[C@H](C)[C@@H](O)[C@]1(C)O | 2 µg/mL (≈ 1.81 µM) | 8 µg/mL (≈ 7.23 µM) | 8 µg/mL (≈ 7.23 µM) | 4 µg/mL (≈ 3.62 µM) | 1 µg/mL (≈ 0.904 µM) | 8 µg/mL (≈ 7.23 µM) | > 32 µg/mL | > 32 µg/mL |
| CC[C@H]1OC(=O)[C@H](C)[C@@H](O[C@H]2C[C@@](C)(OC)[C@@H](OC(=O)CCNCCCCNc3ccc4c(=O)c(C(=O)O)cn(C5CC5)c4c3)[C@H](C)O2)[C@H](C)[C@@H](O[C@@H]2O[C@H](C)C[C@H](N(C)C)[C@H]2O)[C@](C)(O)C[C@@H](C)CN(C)[C@H](C)[C@@H](O)[C@]1(C)O | 4 µg/mL (≈ 3.58 µM) | 8 µg/mL (≈ 7.15 µM) | 1 µg/mL (≈ 0.894 µM) | 2 µg/mL (≈ 1.79 µM) | 0.5 µg/mL (≈ 0.447 µM) | 4 µg/mL (≈ 3.58 µM) | 8 µg/mL (≈ 7.15 µM) | 8 µg/mL (≈ 7.15 µM) |
| CC[C@H]1OC(=O)[C@H](C)[C@@H](O[C@H]2C[C@@](C)(OC)[C@@H](OC(=O)CCNCCNc3cc4c(=O)c(C(=O)O)cn(C5CC5)c4cc3Cl)[C@H](C)O2)[C@H](C)[C@@H](O[C@@H]2O[C@H](C)C[C@H](N(C)C)[C@H]2O)[C@](C)(O)C[C@@H](C)CN(C)[C@H](C)[C@@H](O)[C@]1(C)O | ≤ 0.125 µg/mL | ≤ 0.125 µg/mL | ≤ 0.125 µg/mL | 0.25 µg/mL (≈ 0.222 µM) | ≤ 0.125 µg/mL | ≤ 0.125 µg/mL | 0.5 µg/mL (≈ 0.445 µM) | 1 µg/mL (≈ 0.889 µM) |
| CC[C@H]1OC(=O)[C@H](C)[C@@H](O[C@H]2C[C@@](C)(OC)[C@@H](OC(=O)CCNCCNc3cc4c(cc3F)c(=O)c(C(=O)O)cn4C3CC3)[C@H](C)O2)[C@H](C)[C@@H](O[C@@H]2O[C@H](C)C[C@H](N(C)C)[C@H]2O)[C@](C)(O)C[C@@H](C)CN(C)[C@H](C)[C@@H](O)[C@]1(C)O | 0.25 µg/mL (≈ 0.226 µM) | 1 µg/mL (≈ 0.902 µM) | 1 µg/mL (≈ 0.902 µM) | 0.5 µg/mL (≈ 0.451 µM) | 0.25 µg/mL (≈ 0.226 µM) | 2 µg/mL (≈ 1.8 µM) | 0.5 µg/mL (≈ 0.451 µM) | 2 µg/mL (≈ 1.8 µM) |
| CC[C@H]1OC(=O)[C@H](C)[C@@H](O[C@H]2C[C@@](C)(OC)[C@@H](OC(=O)CCNCCNc3cc4c(=O)c(C(=O)OC)cn(C5CC5)c4cc3Cl)[C@H](C)O2)[C@H](C)[C@@H](O[C@@H]2O[C@H](C)C[C@H](N(C)C)[C@H]2O)[C@](C)(O)C[C@@H](C)CN(C)[C@H](C)[C@@H](O)[C@]1(C)O | ≤ 0.125 µg/mL | ≤ 0.125 µg/mL | ≤ 0.125 µg/mL | 8 µg/mL (≈ 7.02 µM) | ≤ 0.125 µg/mL | ≤ 0.125 µg/mL | > 64 µg/mL | 8 µg/mL (≈ 7.02 µM) |
| CC[C@H]1OC(=O)[C@H](C)[C@@H](O[C@H]2C[C@@](C)(OC)[C@@H](OC(=O)CCNCCNc3ccc4c(c3)c(=O)c(C(=O)O)cn4C3CC3)[C@H](C)O2)[C@H](C)[C@@H](O[C@@H]2O[C@H](C)C[C@H](N(C)C)[C@H]2O)[C@](C)(O)C[C@@H](C)CN(C)[C@H](C)[C@@H](O)[C@]1(C)O | ≤ 0.125 µg/mL | ≤ 0.125 µg/mL | ≤ 0.125 µg/mL | 1 µg/mL (≈ 0.917 µM) | ≤ 0.125 µg/mL | ≤ 0.125 µg/mL | 1 µg/mL (≈ 0.917 µM) | 4 µg/mL (≈ 3.67 µM) |
| CC[C@H]1OC(=O)[C@H](C)[C@@H](O[C@H]2C[C@@](C)(OC)[C@@H](OC(=O)CCN(C)CCNc3cc4c(=O)c(C(=O)O)cn(C5CC5)c4cc3Cl)[C@H](C)O2)[C@H](C)[C@@H](O[C@@H]2O[C@H](C)C[C@H](N(C)C)[C@H]2O)[C@](C)(O)C[C@@H](C)CN(C)[C@H](C)[C@@H](O)[C@]1(C)O | ≤ 0.125 µg/mL | ≤ 0.125 µg/mL | ≤ 0.125 µg/mL | 0.5 µg/mL (≈ 0.439 µM) | ≤ 0.125 µg/mL | ≤ 0.125 µg/mL | 0.5 µg/mL (≈ 0.439 µM) | 1 µg/mL (≈ 0.878 µM) |
| CC[C@H]1OC(=O)[C@H](C)[C@@H](O[C@H]2C[C@@](C)(OC)[C@@H](OC(=O)CCN(C)CCNc3cc4c(cc3F)c(=O)c(C(=O)O)cn4C3CC3)[C@H](C)O2)[C@H](C)[C@@H](O[C@@H]2O[C@H](C)C[C@H](N(C)C)[C@H]2O)[C@](C)(O)C[C@@H](C)CN(C)[C@H](C)[C@@H](O)[C@]1(C)O | 0.25 µg/mL (≈ 0.223 µM) | 0.25 µg/mL (≈ 0.223 µM) | ≤ 0.125 µg/mL | 1 µg/mL (≈ 0.891 µM) | ≤ 0.125 µg/mL | 2 µg/mL (≈ 1.78 µM) | 2 µg/mL (≈ 1.78 µM) | 4 µg/mL (≈ 3.56 µM) |
| CC[C@H]1OC(=O)[C@H](C)[C@@H](O[C@H]2C[C@@](C)(OC)[C@@H](OC(=O)CCN(C)CCNc3cc4c(=O)c(C(=O)OC)cn(C5CC5)c4cc3Cl)[C@H](C)O2)[C@H](C)[C@@H](O[C@@H]2O[C@H](C)C[C@H](N(C)C)[C@H]2O)[C@](C)(O)C[C@@H](C)CN(C)[C@H](C)[C@@H](O)[C@]1(C)O | 0.5 µg/mL (≈ 0.434 µM) | 0.5 µg/mL (≈ 0.434 µM) | ≤ 0.125 µg/mL | 16 µg/mL (≈ 13.9 µM) | ≤ 0.125 µg/mL | 1 µg/mL (≈ 0.867 µM) | > 64 µg/mL | 8 µg/mL (≈ 6.94 µM) |
| CC[C@H]1OC(=O)[C@H](C)[C@@H](O[C@H]2C[C@@](C)(OC)[C@@H](OC(=O)CCN(C)CCNc3ccc4c(c3)c(=O)c(C(=O)O)cn4C3CC3)[C@H](C)O2)[C@H](C)[C@@H](O[C@@H]2O[C@H](C)C[C@H](N(C)C)[C@H]2O)[C@](C)(O)C[C@@H](C)CN(C)[C@H](C)[C@@H](O)[C@]1(C)O | ≤ 0.125 µg/mL | 0.25 µg/mL (≈ 0.226 µM) | 0.5 µg/mL (≈ 0.453 µM) | 1 µg/mL (≈ 0.905 µM) | ≤ 0.125 µg/mL | ≤ 0.125 µg/mL | 1 µg/mL (≈ 0.905 µM) | 4 µg/mL (≈ 3.62 µM) |
